Activity calls are given as the source filed them. The calls are words filed in the database; no cut-off is given here.
Assays:
[1] = test system: P388; assay: In vivo antitumor activity against murine lymphocytic leukemia P388 measured as optimal dose which is the highest nontoxic dose; format: functional, Mus musculus
[2] = test system: P388; assay: In vivo antitumor activity against murine lymphocytic leukemia P388 measured as lethal dose […]; format: functional, Mus musculus; design: unit: mg/kg
Summary of the method: (§1)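 Male CD2-F1 mice (20 ± 3 g) implanted ip with 1 × 10^6 viable P388 cells on day 0. Drug given ip as aqueous suspension or solution in 0.9% NaCl or 5% dextrose on days 1, 5 and 9, dosed per body weight in mg/kg. Several dose levels bracketing the LD20 were tested, six mice per dose. Deaths before the control median day of death were counted as drug toxicity.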

[3] = test system: P388; assay: In vivo antitumor activity against murine lymphocytic leukemia P388, measured as percent increase in life span; format: functional, organism-based; conditions: Mus musculus
Summary of the method: (§2)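 Male CD2-F1 mice (20 ± 3 g) implanted ip with 1 × 10^6 viable P388 cells on day 0. Compound given ip as aqueous suspension or solution in 0.9% NaCl or 5% dextrose on days 1, 5 and 9, dosed per mg/kg body weight. Several doses bracketing LD20 were tested, six mice per dose. %ILS was calculated from median day of death of treated versus control mice. Values are optimal from at least two experiments.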

[4] = test system: P388; assay: In vivo antitumor activity against murine lymphocytic leukemia P388 measured as percent increase in life span; format: functional, Mus musculus; summary of the method: as §1
[5] = test system: P388; assay: In vivo antitumor activity against murine lymphocytic leukemia P388 measured as optimal dose; format: functional, Mus musculus; summary of the method: as §2

| Structure (SMILES) | Optimal dose [1] [mg/kg] | LD20 [2] | ILS [3] | ILS [4] [%] | Optimal dose [5] [mg/kg] |
| --- | --- | --- | --- | --- | --- |
| CC(C)CC(CO)NCc1ccc2ccc3cccc4ccc1c2c34.Cl (stereo not drawn) | 1012 | 675 | inactive | – | – |
| CCN(CC)Cc1ccc2ccc3cccc4ccc1c2c34.Cl | 452 | 452 | inactive | – | – |
| CC(NCc1ccc2ccc3cccc4ccc1c2c34)C(O)c1ccccc1.Cl (stereo not drawn) | 675 | 450 | inactive | – | – |
| CC(O)C(C)(CO)NCc1ccc2ccc3cccc4ccc1c2c34.Cl (stereo not drawn) | – | 125 | – | 77 | 125 |
| CN(CCCN)CCCNCc1ccc2ccc3cccc4ccc1c2c34.Cl | – | 23 | – | 20 | 23 |
| CCC(COC(C)=O)(COC(C)=O)NCc1ccc2ccc3cccc4ccc1c2c34 | 303 | 675 | – | 40 | – |
| Cl.c1ccc(CCCCNCc2ccc3ccc4cccc5ccc2c3c45)cc1 | 88 | 130 | inactive | – | – |
| CC(C)(CO)CCCNCc1ccc2ccc3cccc4ccc1c2c34.Cl | 215 | 215 | inactive | – | – |
| Cl.c1cc2ccc3ccc(CNCCCNC4CCCCC4)c4ccc(c1)c2c34 | 200 | 134 | inactive | – | – |
| OCC1OC(O)C(NCc2ccc3ccc4cccc5ccc2c3c45)C(O)C1O (stereo not drawn) | – | 400 | – | 20 | 450 |
| Cl.OCCCCNCc1ccc2ccc3cccc4ccc1c2c34 | 139 | 208 | inactive | – | – |
| Cl.OC(CNCc1ccc2ccc3cccc4ccc1c2c34)c1ccccc1 (stereo not drawn) | 450 | 450 | inactive | – | – |
| Cl.OCCNCCNCc1ccc2ccc3cccc4ccc1c2c34 | 134 | 200 | inactive | – | – |
| Cl.NCc1ccc2ccc3cccc4ccc1c2c34 | 194 | 130 | inactive | – | – |
| CN(CCO)Cc1ccc2ccc3cccc4ccc1c2c34.Cl | 365 | 366 | inactive | – | – |
| CCC(O)CNCc1ccc2ccc3cccc4ccc1c2c34.Cl (stereo not drawn) | 225 | 225 | inactive | – | – |
| Cl.c1ccc(NCCNCc2ccc3ccc4cccc5ccc2c3c45)cc1 | 200 | 300 | inactive | – | – |
| CC(CO)(CO)NCCCc1ccc2ccc3cccc4ccc1c2c34.Cl | 100 | 67.5 | inactive | – | – |
| Cl.OCCCNCc1ccc2ccc3cccc4ccc1c2c34 | 120 | 120 | – | 20 | – |
| Cl.OCC(NCc1ccc2ccc3cccc4ccc1c2c34)C(O)c1ccccc1 (stereo not drawn) | 1013 | 675 | inactive | – | – |
| CN(C)CCCNCc1ccc2ccc3cccc4ccc1c2c34.Cl | 127 | 85 | inactive | – | – |
| Cl.NCCCCCNCc1ccc2ccc3cccc4ccc1c2c34 | 116 | 20 | inactive | – | – |
| NCCCCCCNCc1ccc2ccc3cccc4ccc1c2c34 | 75 | 75 | inactive | – | – |
| Cl.NCCCCNCc1ccc2ccc3cccc4ccc1c2c34 | 19 | 28 | inactive | – | – |

| Structure (SMILES) | Optimal dose [1] [mg/kg] | LD20 [2] | ILS [3] | ILS [4] [%] | Optimal dose [5] [mg/kg] |
| --- | --- | --- | --- | --- | --- |
| CCCCCC(CO)(CO)NCc1ccc2ccc3cccc4ccc1c2c34.Cl | 675 | 675 | inactive | – | – |
| CC1(C)OC[C@@H](O)[C@H](NCc2ccc3ccc4cccc5ccc2c3c45)CO1 | 1013 | 675 | inactive | – | – |
| Cl.NCCCN1CCN(CCCNCc2ccc3ccc4cccc5ccc2c3c45)CC1 | 37 | 37 | – | – | – |
| CC(O)CNCCNCc1ccc2ccc3cccc4ccc1c2c34.Cl (stereo not drawn) | 150 | 150 | inactive | – | – |
| COCCNCc1ccc2ccc3cccc4ccc1c2c34.Cl | 133 | 200 | inactive | – | – |
| CC1(NCc2ccc3ccc4cccc5ccc2c3c45)COC(C)(C)OC1.Cl | 675 | 675 | inactive | – | – |
| CCC(C)C(CO)NCc1ccc2ccc3cccc4ccc1c2c34.Cl (stereo not drawn) | 675 | 675 | inactive | – | – |
| CCCNCc1ccc2ccc3cccc4ccc1c2c34.Cl | 225 | 150 | inactive | – | – |
| CC(O)CCNCc1ccc2ccc3cccc4ccc1c2c34.Cl (stereo not drawn) | 168 | 168 | inactive | – | – |
| Cl.c1ccc(CCNCc2ccc3ccc4cccc5ccc2c3c45)cc1 | 335 | 335 | inactive | – | – |
| Cl.N#CCCNCc1ccc2ccc3cccc4ccc1c2c34 | 300 | 300 | inactive | – | – |
| Cl.Clc1ccc(CNCc2ccc3ccc4cccc5ccc2c3c45)cc1Cl | 900 | 400 | inactive | – | – |
| CC(C)(O)CNCc1ccc2ccc3cccc4ccc1c2c34.Cl | – | 220 | inactive | – | 330 |
| CCN(CC)CCCC(C)NCc1ccc2ccc3cccc4ccc1c2c34.Cl (stereo not drawn) | 150 | 100 | inactive | – | – |
| Cl.c1ccc(CNCc2ccc3ccc4cccc5ccc2c3c45)cc1 | 900 | 600 | inactive | – | – |
| CCN(CC)CCNCc1ccc2ccc3cccc4ccc1c2c34.Cl | 180 | 120 | inactive | – | – |
| Cl.OCC(NCc1ccc2ccc3cccc4ccc1c2c34)c1ccccc1 (stereo not drawn) | 675 | 675 | inactive | – | – |
| Cl.OCCCCCNCc1ccc2ccc3cccc4ccc1c2c34 | 131 | 196 | inactive | – | – |
| Cl.c1ccc(CCCNCc2ccc3ccc4cccc5ccc2c3c45)cc1 | 300 | 300 | inactive | – | – |
| CC(=O)OCC(C)(COC(C)=O)NCc1ccc2ccc3cccc4ccc1c2c34 | 300 | 300 | – | 65 | – |
| Cl.OCCN(CCO)CCCNCc1ccc2ccc3cccc4ccc1c2c34 | 64 | 96 | inactive | – | – |
| C=CCNCc1ccc2ccc3cccc4ccc1c2c34.Cl | 550 | 369 | inactive | – | – |
| CC(C)OCCCNCc1ccc2ccc3cccc4ccc1c2c34.Cl | 120 | 180 | inactive | – | – |
| Cl.OCCN(CCO)Cc1ccc2ccc3cccc4ccc1c2c34 | 225 | 225 | inactive | – | – |
